Reference: paper PMC4267758 (Journal of molecular biology, 2014)
Where two headings read alike, the source gives them in different places. Where no end group is shown, it is not given here. The star is where a group is joined. MTSL = methane thiosulphonate spin label, CC1(C)C=C(CS*)C(C)(C)N1[O]

B3: Pyk2 focal adhesion-targeting (Pyk2-FAT) domain (domain or fragment, human, UniProt Q14289 871-1005, looked up)
chain: ANLDRTDDLVYLNVMELVRAVLELKNELCQLPPEGYVVVVKNVGLTLRKLIGSVDDLLPSLPSSSRTEIEGTQKLLNKDLAELINKMRLAQQNAVTSLSEECKRQMLTASHTLAVDAKNLLDAVDQAKVLANLAH
B5: paxillin^133–290 (LD2–LD4 region of chicken paxillin) (domain or fragment, UniProt P49024 133-290, looked up)
chain: MTSTSLGSNLSELDRLLLELNAVQHNPPSGFSADEVSRSPSLPNVTGPHYVIPESSSSAGGKAAPPTKEKPKRNGGRGIEDVRPSVESLLDELESSVPSPVPAITVSQGEVSSPQRVNASQQQTRISASSATRELDELMASLSDFKFMAQGKAGGSSS

Legend:
Pyk2-FAT [1] = assay: Isothermal titration calorimetry; format: binding, human; conditions: for binding to Pyk2-FAT (qualitative, ITC): 20 mM MES, pH 6.2, 25°C
Summary of the method: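 Human Pyk2 FAT domain (residues 871–1005) with an N-terminal His6 tag, expressed in E. coli BL21(DE3) and purified by Ni-affinity then gel filtration. The cell held 10 μM protein in 20 mM MES, pH 6.2. The syringe held chicken paxillin LD-motif peptides (100 μM) or the His-tagged paxillin 133–290 fragment (50 μM). Solutions degassed; 2 μl injections, 120 s apart, at 25°C. Ligand-into-buffer heats subtracted. Fits used one-site or two-site sequential models. Run in duplicate.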

Pyk2-FAT [2] = assay: Sedimentation equilibrium AUC; format: binding, human; conditions: AUC-SE; for Kd: two site hetero-association model (A+B+B↔ABB), 1:2 Pyk2-FAT to peptide, 20 mM MES, pH 6.2, 4 °C, Monte Carlo error, 500 iterations, confidence level 0.68
Summary of the method: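 Sedimentation equilibrium at 4 °C in 20 mM MES, 50 mM NaCl, pH 6.2. Rotor speeds 18.4, 26.9 and 46k rpm, equilibrium reached at 30, 26 and 18 h. Loading 35–96 μM. Absorbance read at 280 and 230 nm, 0.001 cm radial steps, 20 replicates per point. Global least-squares fit across speeds to the A+B+B↔ABB model.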

Pyk2-FAT [3] = assay: NMR titration / chemical shift perturbation of 15N-labeled Pyk2-FAT; format: binding, human; conditions: 15N-HSQC/TROSY titration, Pyk2-FAT:ligand 1:0.2 to 1:2, 20 mM MES, pH 6.2, 305K
Summary of the method: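 15N-labeled Pyk2-FAT (400–500 μM in 20 mM MES, pH 6.2) titrated at 305 K with chicken LD peptides at protein:peptide ratios of 1:0.2 to 1:2. Peptide stocks were in dialysis buffer, pH readjusted to 6.2. 15N-HSQC spectra recorded at 600/800 MHz. Weighted shift Δav = [(ΔH² + (ΔN/5)²)/2]^1/2. For PRE, MTSL-labeled peptides were added at 1:0.2 and Iox/Ired taken after ascorbate reduction.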

Pyk2-FAT [4] = assay: H/D exchange NMR of Pyk2-FAT complexes; design: species or system human; conditions: H/D exchange in D2O, fast 15N-HSQC, up to 10 h
Summary of the method: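 15N-labelled Pyk2-FAT complexes (400–500 μM, 20 mM MES pH 6.2) were lyophilized and rehydrated in D2O. FAST 1H-15N HSQC spectra were recorded at intervals up to 10 h at 305 K. HSQC spectra in H2O before and after exchange checked structural integrity.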

Pyk2-FAT [5] = assay: Steady-state 1H-15N heteronuclear NOE; design: species or system human; conditions: 600 MHz, 305 K; relative to free Pyk2-FAT, loop regions
Summary of the method: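 Steady-state 1H-15N heteronuclear NOE was measured at 600 MHz, 305 K on 15N-labelled Pyk2-FAT, free and bound to LD-motif peptide. Protein was at 400–500 μM in 20 mM MES pH 6.2. NOE values were taken as peak-intensity ratios of 1H-saturated to unsaturated spectra.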

FAK-FAT = conditions: cited from earlier work
[6] = test system: FAT-like domain from G-protein-coupled receptor kinase-interacting protein 1 (GIT1); conditions: ref [41]; cited from earlier work
[7] = biological target: B5; assay: AUC
[8] = biological target: B5; assay: ITC
[9] = Sedimentation velocity AUC; format: physicochemical; conditions: for percentage protein amount in c(s) peak: 20 °C, 50,000 rpm; for f/f0 (weight-average frictional ratio): best-fit from c(s) distribution, 20 °C
Summary of the method: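 Sedimentation velocity at 50,000 rpm and 20°C in 20 mM MES, pH 6.2, with or without 50 mM NaCl. Partial specific volumes calculated from sequence. Rayleigh interference scans taken every 1.0 min over 10 h. Data fitted to a c(s) distribution model. The s-value is the ordinate maximum of each c(s) peak; percentage protein amount is reported per peak.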

[10] = biological target: B3; assay: ITC
Pyk2-FAT [11] = assay: Reverse NMR titration: unlabeled Pyk2-FAT added to 15N-labeled paxillin ligand; format: binding, human; conditions: 1H-15N HSQC/TROSY, ratios up to 1:2, 20 mM MES, pH 6.2
Summary of the method: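 Unlabelled Pyk2-FAT was titrated into a 15N-labelled ligand in 20 mM MES pH 6.2, with 15N-1H HSQC spectra at 600/800 MHz and 305 K. Ligands were an expressed chicken paxillin 139–163 peptide or His-tagged chicken paxillin 133–290. […] Ratios were 1:0.2–1:2.0.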

[12] = biological target: B3; assay: AUC
[13] = biological target: B3; assay: NMR paramagnetic relaxation enhancement

With “LD3: paxillin derived peptide LD3 (chicken paxillin; residues 217–237), chemically synthesized (SVESLLDELESSVPSPVPAIT)” as the molecule, how does the “binding to Pyk2-FAT (qualitative, ITC)” value (Pyk2-FAT [1]) read?
The value was “very weak compared to LD2 and LD4 peptides”.

Which “affinity preference for H2/H3 site over H1/H4 site of Pyk2-FAT” value (Pyk2-FAT [1]; from ITC and AUC studies) does the source give for “LD4: paxillin derived peptide LD4 (chicken paxillin; residues 262–278), chemically synthesized (SATRELDELMASLSDFK)” here?
The value was 5 fold.

And the “global free energy difference between first and second sites (ΔGAB and ΔGABB)” value (Pyk2-FAT [2]; 1:2 stoichiometry, two-site hetero-association model)?
Its value is -0.77 kcal/mol.

And the “Delta G, single site (1:1)” value (Pyk2-FAT [2]; single site hetero-association model, T = 277.149994K, RT = 0.551kcal/mol)?
The value was -7.52 kcal/mol.

What about the “Delta G, first binding site (1:2)” value (Pyk2-FAT [2]; two site hetero-association model, first site, T = 277.149994K, RT = 0.551kcal/mol) of the same molecule?
The value was -7.47 kcal/mol.

What about the “Delta G, second binding site (both occupied)” value (Pyk2-FAT [2]; two site hetero-association model, second site, T = 277.149994K, RT = 0.551kcal/mol) of the same molecule?
The value was -6.70 kcal/mol.

And the Kd (Pyk2-FAT [2]; read-out: KAB (first site), 1:2 stoichiometry)?
Its Kd is 1290 ± 90 nM.

What about the Kd (Pyk2-FAT [2]; read-out: KABB (second site), 1:2 stoichiometry) of the same molecule?
Its Kd is 5180 ± 360 nM.

And the “binding sites / site preference on Pyk2-FAT by NMR” value (Pyk2-FAT [3])?
Its value is “H2/H3 is the stronger binding site”.

And the “amide H/D exchange protection of Pyk2-FAT in complex” value (Pyk2-FAT [4])?
Its value is “residues from H2/H3 and H1/H4 were protected even after 10 hrs”.

What about the “steady-state 1H-15N NOE of Pyk2-FAT amides upon ligand binding” value (Pyk2-FAT [5]) of the same molecule?
Its value is “significantly increased relative to free Pyk2-FAT”.

What about the “preferred binding site on FAK-FAT” value (FAK-FAT; ref [39] (b5), [39], [40]) of the same molecule?
Its value is “binds to the H2/H3 site”.

And the “LD4 binding to the FAK FAT H1/H4 site” value (FAK-FAT; ref [40])?
Its value is “defective”.

And the “binding site on GIT1 FAT-like domain” value [6]?
The value was “located exclusively at the H1/H4 surface”.

B1: paxillin^133–242: paxillin construct LD2–LD3 (protein)
chain: MTSTSLGSNLSELDRLLLELNAVQHNPPSGFSADEVSRSPSLPNVTGPHYVIPESSSSAGGKAAPPTKEKPKRNGGRGIEDVRPSVESLLDELESSVPSPVPAITVSQGE
For B1, which “binding to Pyk2-FAT (qualitative, ITC)” value (Pyk2-FAT [1]) is on record?
Its value is “two-site sequential binding model”.

B2: paxillin^212–282: paxillin construct LD3–LD4 (protein)
chain: EDVRPSVESLLDELESSVPSPVPAITVSQGEVSSPQRVNASQQQTRISASSATRELDELMASLSDFKFMAQGK
For B2, which “binding to Pyk2-FAT (qualitative, ITC)” value (Pyk2-FAT [1]) is on record?
Its value is “two-site sequential binding model”.

What does the source list for B3?
Kd [7]: 400 nM; Kd [8]: 1800 ± 100 nM

B4: Pyk2-FAT: FAT domain of human Pyk2 (residues 871–1005), N-terminal His6-tag (protein)
chain: ANLDRTDDLVYLNVMELVRAVLELKNELCQLPPEGYVVVVKNVGLTLRKLIGSVDDLLPSLPSSSRTEIEGTQKLLNKDLAELINKMRLAQQNAVTSLSEECKRQMLTASHTLAVDAKNLLDAVDQAKVLANLAH
modifications: left off: His6, N-terminal, state not stated
Which results are given for B4?
percentage protein amount in c(s) peak [9]: 99%; f/f0 (weight-average frictional ratio) [9]: 1.34

What does the source list for B5?
dH [10]: -5 ± 0.1 kcal/mol; stoichiometry N [10]: 1.2

B6: paxillin^133–290: chicken paxillin residues 133–290, truncated construct comprising LD motifs 2, 3 and 4, N-terminal His-tag (protein)
chain: MTSTSLGSNLSELDRLLLELNAVQHNPPSGFSADEVSRSPSLPNVTGPHYVIPESSSSAGGKAAPPTKEKPKRNGGRGIEDVRPSVESLLDELESSVPSPVPAITVSQGEVSSPQRVNASQQQTRISASSATRELDELMASLSDFKFMAQGKAGGSSS
modifications: left off: His-tag, N-terminal, kept
Which results are given for B6?
oligomerization state of unbound protein [9]: appears to form some soluble associated species (oligomers) of undetermined stoichiometry’s, but the main species appears to be a monomer; percentage protein amount in c(s) peak [9]: 48%; f/f0 (weight-average frictional ratio) [9]: 1.70; f/f0 (weight-average frictional ratio) ([9]; listed as paxillin): 1.7; apparent molecular mass of the 1:1 complex ([9]; theoretical 33,706 Da): 30.20 kDa; binding sites / site preference on Pyk2-FAT by NMR (Pyk2-FAT [3]): binding preference for H2/H3; effect of unlabeled Pyk2-FAT on resonances of 15N-labeled ligand (Pyk2-FAT [11]): several peaks from the LD2 and LD4 regions disappeared beyond detection; increase of binding affinity for FAK FAT relative to LD2 or LD4 peptides alone (FAK-FAT; similar paxillin^133–290 construct, ref [35]): 10 fold

For SATRELDELMASLSDFK (peptide, UniProt P49024 262-278, looked up) [paxillin LD4 peptide (chicken paxillin residues 262-278)], which Kd [12] is on record?
The Kd was 1170 nM.

What about the “dH, first site” value [10] of the same molecule?
The value was -2.8 ± 0.2 kcal/mol.

What about the “dH, second site” value [10] of the same molecule?
Its value is 0.9 ± 0.3 kcal/mol.

Which “dH, first site” value [10] does the source give for GSNLSELDRLLLELNAVQHNPPSGF (peptide, UniProt P49024 139-163, looked up) [paxillin LD2 peptide (chicken paxillin residues 139-163)] here?
The value was -2.4 ± 0.1 kcal/mol.

And the “dH, second site” value [10]?
The value was 0.3 ± 0.1 kcal/mol.

Does GSNLSELDRLLLELNAVC(MTSL)HNPPSGF (peptide, UniProt P49024 139-163, looked up) [spin-labeled LD2 (Q156C) peptide] bind [13]?
Result: binds
